Measurements from article PMC8458242 (Biochimie, 2021).
“Also recorded” adds a separate entry of the source. Where two headings read alike, the source gives them in different places.

Experiments:
CMV AD169 = assay: Anti-CMV activity in WS1 cell cultures; assay type: cell-based, Human cytomegalovirus; details: human fibroblast WS1 cell line infected with CMV AD169, 5 days, n=3
[1] = Viability assay in WS1 cell cultures; assay type: cell-based, human; details: human, WS1 cells
WS1 cells = assay: Viability assay in WS1 cell cultures; assay type: cell-based, human; details: read-out: Cytotoxicity CC50; WS1 cell line, MTT, three days
MT-4 cells [2] = assay: Viability assay in MT-4 cell cultures; assay type: cell-based, Human
[3] = tested on: esterase from porcine liver; assay: Hydrolysis of the compounds by esterase from porcine liver; details: Tris-HCl buffer pH 8.2, 37 °C
[4] = Viability assay in MT-4 cell cultures; assay type: cell-based, Human; details: human, MT-4 cells
CMV (AD169) = assay: Anti-CMV activity in HIV-1/CMV coinfected human tissues ex vivo; assay type: cell-based, Human cytomegalovirus; details: for inhibition of number of CMV DNA copies/μL: HIV-1/CMV-coinfected human lymphoid tissue, 10 μM, 15 days
How it was run: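 Human tonsil tissue blocks (2-3 mm) cultured on collagen sponge at the air-liquid interface in RPMI 1640 with 15% FBS. Blocks pretreated with test compound (10 μM) 12 h before simultaneous infection with HIV-1 X4LAI.04 and CMV AD169 stocks. Medium changed every 3 days; 15 days at 37°C. CMV DNA in culture medium measured by real-time PCR, as percent of untreated control. Means ± SEM, 3 or 6 donors.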

HIV-1 (X4LAI.04) = assay: Anti-HIV-1 activity in HIV-1/CMV coinfected human tissues ex vivo; assay type: cell-based; details: for inhibition of cumulative production of p24gag: HIV-1/CMV-coinfected human lymphoid tissue, 10 μM, 15 days; for inhibition of HIV-1 replication by controls: coinfected tissues, control drugs, concentration not given, n=3
How it was run: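 Tonsillar tissue blocks (2-3 mm) kept on collagen sponge at the air-liquid interface, RPMI 1640 with 15% FBS. Pretreated with test compound at 10 μM 12 h before coinoculation with HIV-1 X4LAI.04 and CMV AD169. Medium changed every 3 days; cultured 15 days at 37°C. p24gag in medium measured by Luminex bead assay, as percent of untreated control. Means ± SEM, 3 or 6 donors.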

HIV-1 X4LAI.04 = assay: Anti HIV-1 activity in human tonsillar tissue ex vivo; assay type: cell-based; details: 12 days
[5] = tested on: esterase from porcine liver
MT-4 cells [6] = details: cited from earlier work
CMV = details: cited from earlier work
[7] = 1 nM (first of five concentrations ranging from 1 nM to 10 μM)
[8] = 10 μM (fifth of five concentrations ranging from 1 nM to 10 μM)
[9] = fourth of five concentrations ranging from 1 nM to 10 μM
[10] = second of five concentrations ranging from 1 nM to 10 μM
[11] = third of five concentrations ranging from 1 nM to 10 μM

With `O=C(O)Cn1c(=O)ccn(CCCCCCCCCCOc2ccc(Br)cc2)c1=O` [2e, [3-[10-(4-bromophenoxy)decyl]-2,6-dioxo-3,6-dihydropyrimidin-1(2H)-yl]acetic acid] the “Antiviral activity EC50 ± SD” value (CMV AD169) was “inactive” and the CC50 at 3 days [1] was 164 µM.
In the case of `Cc1cn([C@H]2C[C@H](N=[N+]=[N-])[C@@H](COC(=O)Cn3c(=O)ccn(CCCCCOc4ccc(Br)cc4)c3=O)O2)c(=O)[nH]c1=O` [3b, (3'-azido-3'-deoxytimidine)-2-(3-((4-bromophenoxy)pentyl)-2,6-dioxo-2,3-dihydropyrimidin-1(6H)-yl)acetate], the CC50 (WS1 cells) is reported as 173 µM, the CC50 (MT-4 cells [2]) is reported as over 100 µM and the “T1/2 of hydrolysis by esterase” value [3] is reported as 7 to 8 h.
For `O=C(O)Cn1c(=O)ccn(CCCCCCOc2ccc(Br)cc2)c1=O` [2c, [3-[6-(4-bromophenoxy)hexyl]-2,6-dioxo-3,6-dihydropyrimidin-1(2H)-yl]acetic acid], the CC50 at 3 days [1] was 724 µM, the CC50 at 3 days [4] was over 100 µM and the “inhibition of CMV by control compounds” value (CMV (AD169); coinfected tissues, control compounds, concentration not given, n=3) was 68.6 ± 11.3%.
With `O=C(O)Cn1c(=O)ccn(CCCOc2ccc(Br)cc2)c1=O` [2a, [3-[3-(4-bromophenoxy)propyl]-2,6-dioxo-3,6-dihydropyrimidin-1(2H)-yl]acetic acid] the “Antiviral activity EC50 ± SD” value (CMV AD169) was “inactive” and the CC50 at 3 days [1] was 965 µM.
In the case of `Cc1cn([C@H]2C[C@H](N=[N+]=[N-])[C@@H](COC(=O)Cn3c(=O)ccn(CCCOc4ccc(Br)cc4)c3=O)O2)c(=O)[nH]c1=O` [3a, (3'-azido-3'-deoxytimidine)-2-(3-((4-bromophenoxy)propyl)-2,6-dioxo-2,3-dihydropyrimidin-1(6H)-yl)acetate], the CC50 (WS1 cells) is reported as 347 µM and the CC50 (MT-4 cells [2]) is reported as 82.1 µM.
For `Nc1ccn([C@@H]2CS[C@H](COC(=O)Cn3c(=O)ccn(CCCCCCOc4ccc(Br)cc4)c3=O)O2)c(=O)n1` [4c, ((−)-L-2′,3′-dideoxy-3′-thiacytidine)-2-(3-((4-bromophenoxy)hexyl)-2,6-dioxo-2,3-dihydropyrimidin-1(6H)-yl)acetate], the “inhibition of cumulative production of p24gag” value (HIV-1 (X4LAI.04)) was 99.4 ± 0.4%, the “inhibition of HIV-1 replication” value (HIV-1 X4LAI.04; [7]) was 0.6 ± 0.2% and the “inhibition of HIV-1 replication” value (HIV-1 X4LAI.04; [8]) was 99.6 ± 0.1%. The “inhibition of HIV-1 replication” value (HIV-1 X4LAI.04; [9]) was 88.6 ± 2.9%, the “inhibition of HIV-1 replication” value (HIV-1 X4LAI.04; [10]) was 14.6 ± 6.5% and the “inhibition of HIV-1 replication” value (HIV-1 X4LAI.04; [11]) was 45.7 ± 3.7%. For the same compound, the CC50 (MT-4 cells [2]) was over 100 µM, the “inhibition of number of CMV DNA copies/μL” value (CMV (AD169)) was 78.7 ± 1.7% and the “T1/2 of hydrolysis by esterase” value [3] was “about 24 hrs”.
`Cc1cn([C@H]2C[C@H](N=[N+]=[N-])[C@@H](COC(=O)Cn3c(=O)ccn(CCCCCCCCOc4ccc(Br)cc4)c3=O)O2)c(=O)[nH]c1=O` [3d, (3'-azido-3'-deoxytimidine)-2-(3-((4-bromophenoxy)octyl)-2,6-dioxo-2,3-dihydropyrimidin-1(6H)-yl)acetate] showed a CC50 (WS1 cells) of 600 µM and a CC50 (MT-4 cells [2]) of over 100 µM.
With `O=C(O)Cn1c(=O)ccn(CCCCCCCCOc2ccc(Br)cc2)c1=O` [2d, [3-[8-(4-bromophenoxy)octyl]-2,6-dioxo-3,6-dihydropyrimidin-1(2H)-yl]acetic acid] the CC50 at 3 days [1] was 90.5 µM.
For `CC(=O)OC[C@H]1O[C@@H](n2cc(C)c(=O)[nH]c2=O)C[C@@H]1OC(C)=O` [Thymidine diacetate], the “hydrolysis totally completed after” value [5] was 5 to 6 h.
In the case of `O=C(O)Cn1c(=O)ccn(CCCCCCCCCCCCOc2ccc(Br)cc2)c1=O` [2f, [3-[12-(4-bromophenoxy)dodecyl]-2,6-dioxo-3,6-dihydropyrimidin-1(2H)-yl]acetic acid], the “Antiviral activity EC50 ± SD” value (CMV AD169) is reported as “inactive” and the CC50 at 3 days [1] is reported as 22 µM.
`Nc1nc(O)c2ncn(COC(CO)CO)c2n1` [GCV, ganciclovir, reference compound] gave a CC50 at 3 days [1] of 500 µM.
For `Cc1cn([C@H]2C[C@H](N=[N+]=[N-])[C@@H](COC(=O)Cn3c(=O)ccn(CCCCCCCCCCCCOc4ccc(Br)cc4)c3=O)O2)c(=O)[nH]c1=O` [3f, (3'-azido-3'-deoxytimidine)-2-(3-((4-bromophenoxy)dodecyl)-2,6-dioxo-2,3-dihydropyrimidin-1(6H)-yl)acetate], the CC50 (WS1 cells) was 253 µM and the CC50 (MT-4 cells [2]) was over 100 µM.
`O=C(O)Cn1c(=O)ccn(CCCCCOc2ccc(Br)cc2)c1=O` [2b, [3-[5-(4-bromophenoxy)pentyl]-2,6-dioxo-3,6-dihydropyrimidin-1(2H)-yl]acetic acid] showed a CC50 at 3 days [1] of 749 µM.
For `Cc1cn([C@H]2C[C@H](N=[N+]=[N-])[C@@H](COC(=O)Cn3c(=O)ccn(CCCCCCCCCCOc4ccc(Br)cc4)c3=O)O2)c(=O)[nH]c1=O` [3e, (3'-azido-3'-deoxytimidine)-2-(3-((4-bromophenoxy)decyl)-2,6-dioxo-2,3-dihydropyrimidin-1(6H)-yl)acetate], the CC50 (WS1 cells) was 182 µM and the CC50 (MT-4 cells [2]) was over 100 µM.
For `Cc1cn([C@H]2C[C@H](N=[N+]=[N-])[C@@H](COC(=O)Cn3c(=O)ccn(CCCCCCOc4ccc(Br)cc4)c3=O)O2)c(=O)[nH]c1=O` [3c, (3'-azido-3'-deoxytimidine)-2-(3-((4-bromophenoxy)hexyl)-2,6-dioxo-2,3-dihydropyrimidin-1(6H)-yl)acetate], the CC50 (WS1 cells) was 393 µM, the “inhibition of cumulative production of p24gag” value (HIV-1 (X4LAI.04)) was 97.2 ± 2.1% and the “inhibition of HIV-1 replication” value (HIV-1 X4LAI.04; [7]) was 0 ± 0.5%. For the same compound, the “inhibition of HIV-1 replication” value (HIV-1 X4LAI.04; [8]) was 96.2 ± 1.0%, the “inhibition of HIV-1 replication” value (HIV-1 X4LAI.04; [9]) was 76.5 ± 3.3% and the “inhibition of HIV-1 replication” value (HIV-1 X4LAI.04; [10]) was 17.9 ± 8.2%. The “inhibition of HIV-1 replication” value (HIV-1 X4LAI.04; [11]) was 31.4 ± 7.7%, the CC50 (MT-4 cells [2]) was over 100 µM and the “inhibition of number of CMV DNA copies/μL” value (CMV (AD169)) was 86.9 ± 3.3%. For the same compound, the “T1/2 of hydrolysis by esterase” value [3] was 7 to 8 h.
For `Cc1cn([C@H]2C[C@H](N=[N+]=[N-])[C@@H](CO)O2)c(=O)[nH]c1=O` [AZT, 2',3'-dideoxy-3'-azidothymidine], the CC50 (MT-4 cells [6]) is given as over 100 µM, the “inhibition of HIV-1 replication by controls” value (HIV-1 (X4LAI.04)) is given as 97.0 ± 1.6% and the “effect on CMV replication / anti CMV activity” value (CMV) is given as “does not have any anti CMV activity; also recorded: no effect on CMV replication”.
For `Nc1ccn([C@@H]2CS[C@H](CO)O2)c(=O)n1` [3TC, (−)-L-2′,3′-dideoxy-3′-thiacytidine], the CC50 (MT-4 cells [6]) is listed as over 100 µM, the “inhibition of HIV-1 replication by controls” value (HIV-1 (X4LAI.04)) is listed as 99.7 ± 0.2% and the “effect on CMV replication / anti CMV activity” value (CMV) is listed as “no effect on CMV replication”.
